Source: ChEMBL document CHEMBL1140177 (J Med Chem, 2008)
≈ marks a conversion by molar mass, not a printed value.

What was measured:
[1] = system: Human immunodeficiency virus 1; experiment: Antiviral activity against wild type HIV1 infected in human MT4 cells after 72 hrs in presence of 50% normal human serum; type: functional; details: Human immunodeficiency virus 1, MT4, 72 h; read-out: CIC95
Procedure, shortened: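 MT-4 human T-lymphoid cells in RPMI 1640 with 50% NHS. CIC95 is the concentration that inhibits viral spread by >95%. Values are either geometric means of two determinations or given with standard deviations for n > 3 or n > 50.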

[2] = system: Human immunodeficiency virus 1; experiment: Antiviral activity against HIV1 with reverse transcriptase Y181C mutant infected in human MT4 cells after 72 hrs in presence of 10% fetal bovine serum; type: functional; details: Human immunodeficiency virus 1, MT4, 72 h; read-out: CIC95
Procedure, shortened: (§1)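 Mutant HIV-1 spread was assayed in MT-4 human T-lymphoid cells kept in RPMI 1640 with 10% FBS. CIC95 is the concentration that inhibits viral spread by >95%. Values are geometric means of two determinations, or mean with standard deviation where n > 3. Cytotoxicity was checked up to an assay limit of 8.3 µM.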

[3] = system: Human immunodeficiency virus 1; experiment: Antiviral activity against HIV1 with reverse transcriptase K103N mutant infected in human MT4 cells after 72 hrs in presence of 10% fetal bovine serum; type: functional; details: Human immunodeficiency virus 1, MT4, 72 h; read-out: CIC95; procedure, shortened: as §1
[4] = system: Human immunodeficiency virus 1; experiment: Antiviral activity against wild type HIV1 infected in human MT4 cells after 72 hrs in presence of 10% fetal bovine serum; type: functional; details: Human immunodeficiency virus 1, MT4, 72 h; read-out: CIC95
Procedure, shortened: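 MT-4 human T-lymphoid cells in RPMI 1640 with 10% FBS. CIC95 is the concentration that inhibits viral spread by >95%. Values are either geometric means of two determinations or given with standard deviations for n > 3 or n > 50.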

[5] = AUC in Beagle dog at 10 mg/kg, po; type: ADME, organism-based, Canis lupus familiaris; design: dose 10 mg/kg, route oral; details: plasma
Procedure, shortened: (§2)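 Three beagle dogs, averaged. Oral dose 10 mpk in 0.5% methocel; intravenous dose 2 mpk in DMSO. Individual values within 25% of mean.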

[6] = system: Human immunodeficiency virus 1; experiment: Antiviral activity against HIV1 with reverse transcriptase K103N/Y181C/G190A mutant in presence of 40% normal human serum; type: functional, organism-based
[7] = system: Human immunodeficiency virus 1; experiment: Antiviral activity against HIV1 with reverse transcriptase K103N/P225H mutant in presence of 40% normal human serum; type: functional, organism-based
[8] = Clearance in rhesus monkey at 10 mg/kg, po and 2 mg/kg, iv; type: ADME, organism-based, Macaca mulatta; details: in vivo
[9] = system: Human immunodeficiency virus 1; experiment: Antiviral activity against HIV1 with reverse transcriptase Y188L mutant in presence of 40% normal human serum; type: functional, organism-based
[10] = Volume of distribution in Sprague-Dawley rat at 10 mg/kg, po and 3 mg/kg, iv; type: ADME, organism-based; details: in vivo
Procedure, shortened: (§3)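 Three Sprague-Dawley rats, averaged. Oral dose 10 mpk in 0.5% methocel; intravenous dose 3 mpk in DMSO. Individual values within 25% of mean.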

[11] = system: Human immunodeficiency virus 1; experiment: Antiviral activity against HIV1 with reverse transcriptase K103N mutant in presence of 40% normal human serum; type: functional, organism-based
Canis familiaris [12] = species: Canis familiaris; experiment: Toxicity in cardiovascular dog model assessed as effect on heart rate; type: organism-based, Canis lupus familiaris; details: in vivo
Procedure, shortened: (§4)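 Conscious dog cardiovascular model, with QTc, heart rate and blood pressure monitored at plasma levels up to 55 µM.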

[13] = AUC in rhesus monkey at 10 mg/kg, po; type: ADME, organism-based, Macaca mulatta; design: dose 10 mg/kg, route oral; details: plasma
[14] = Oral bioavailability in Beagle dog at 10 mg/kg; type: ADME, organism-based, Canis lupus familiaris; details: in vivo; procedure, shortened: as §2
[15] = Volume of distribution in Beagle dog at 10 mg/kg, po and 2 mg/kg, iv; type: ADME, organism-based, Canis lupus familiaris; details: in vivo; procedure, shortened: as §2
[16] = system: Human immunodeficiency virus 1; experiment: Antiviral activity against wild type HIV1 in presence of 40% normal human serum; type: functional, organism-based
Procedure, shortened: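 Monogram Bioscience PhenoScreen cell-culture assay run with 40% NHS. […] Value is the geometric mean of n = 2.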

[17] = system: Human immunodeficiency virus 1; experiment: Antiviral activity against HIV1 with reverse transcriptase K101E/G190A mutant in presence of 40% normal human serum; type: functional, organism-based
[18] = system: Human immunodeficiency virus 1; experiment: Antiviral activity against HIV1 with reverse transcriptase Y181C mutant in presence of 40% normal human serum; type: functional, organism-based
[19] = Solubility at pH 2; type: physicochemical; details: buffer
[20] = system: Human immunodeficiency virus 1; experiment: Antiviral activity against HIV1 with reverse transcriptase Y181C/G190A mutant in presence of 40% normal human serum; type: functional, organism-based
Canis familiaris [21] = experiment: Half life in Beagle dog at 10 mg/kg, po and 2 mg/kg, iv; type: ADME, organism-based, Canis lupus familiaris; details: in vivo; procedure, shortened: as §2
[22] = system: Human immunodeficiency virus 1; experiment: Antiviral activity against HIV1 with reverse transcriptase K103N/G190A mutant in presence of 40% normal human serum; type: functional, organism-based
[23] = system: Human immunodeficiency virus 1; experiment: Antiviral activity against HIV1 with reverse transcriptase V179E mutant in presence of 40% normal human serum; type: functional, organism-based
[24] = Oral bioavailability in Sprague-Dawley rat at 10 mg/kg; type: ADME, organism-based; details: in vivo
[25] = system: Human immunodeficiency virus 1; experiment: Antiviral activity against HIV1 with reverse transcriptase V106A mutant in presence of 40% normal human serum; type: functional, organism-based
[26] = system: Human immunodeficiency virus 1; experiment: Antiviral activity against HIV1 with reverse transcriptase F227L mutant in presence of 40% normal human serum; type: functional, organism-based
[27] = Clearance in Beagle dog at 10 mg/kg, po and 2 mg/kg, iv; type: ADME, organism-based, Canis lupus familiaris; details: in vivo; procedure, shortened: as §2
[28] = system: Human immunodeficiency virus 1; experiment: Antiviral activity against HIV1 with reverse transcriptase G190S mutant in presence of 40% normal human serum; type: functional, organism-based
Rattus norvegicus = experiment: Half life in Sprague-Dawley rat at 10 mg/kg, po and 3 mg/kg, iv; type: ADME, organism-based; details: in vivo; procedure, shortened: as §3
Canis familiaris [29] = species: Canis familiaris; experiment: Toxicity in cardiovascular dog model assessed as effect on blood pressure; type: organism-based, Canis lupus familiaris; details: in vivo; procedure, shortened: as §4
[30] = Oral bioavailability in rhesus monkey at 10 mg/kg; type: ADME, organism-based, Macaca mulatta; details: in vivo
[31] = Volume of distribution in rhesus monkey at 10 mg/kg, po and 2 mg/kg, iv; type: ADME, organism-based, Macaca mulatta; details: in vivo
Canis familiaris [32] = species: Canis familiaris; experiment: Toxicity in cardiovascular dog model assessed as effect on QTc intervals; type: organism-based, Canis lupus familiaris, Heart; details: in vivo; procedure, shortened: as §4
[33] = system: Human immunodeficiency virus 1; experiment: Antiviral activity against HIV1 with reverse transcriptase K103N/V179E mutant in presence of 40% normal human serum; type: functional, organism-based
[34] = Clearance in Sprague-Dawley rat at 10 mg/kg, po and 3 mg/kg, iv; type: ADME, organism-based; details: in vivo; procedure, shortened: as §3
[35] = system: Human immunodeficiency virus 1; experiment: Antiviral activity against HIV1 with reverse transcriptase G190A mutant in presence of 40% normal human serum; type: functional, organism-based
[36] = system: Human immunodeficiency virus 1; experiment: Antiviral activity against HIV1 with reverse transcriptase K103N/Y181C mutant in presence of 40% normal human serum; type: functional, organism-based
[37] = system: Human immunodeficiency virus 1; experiment: Antiviral activity against HIV1 with reverse transcriptase P236L mutant in presence of 40% normal human serum; type: functional, organism-based
[38] = system: Human immunodeficiency virus 1; experiment: Antiviral activity against HIV1 with reverse transcriptase L100I mutant in presence of 40% normal human serum; type: functional, organism-based
[39] = AUC in Sprague-Dawley rat at 10 mg/kg, po; type: ADME, organism-based; design: dose 10 mg/kg, route oral; details: plasma
[40] = molecular target: Human immunodeficiency virus type 1 reverse transcriptase (Human immunodeficiency virus 1, UniProt Q72547); experiment: Inhibition of wild type HIV1 RT polymerase by SPA
[41] = molecular target: Human immunodeficiency virus type 1 reverse transcriptase (Human immunodeficiency virus 1, UniProt Q72547, K103N); experiment: Inhibition of HIV1 RT polymerase K103N mutant by SPA
[42] = molecular target: Human immunodeficiency virus type 1 reverse transcriptase (Human immunodeficiency virus 1, UniProt Q72547, Y181C); experiment: Inhibition of HIV1 RT polymerase Y181C mutant by SPA

For `N#Cc1cc(Cl)cc(Oc2cc(OCc3n[nH]c4ccccc34)ccc2Cl)c1`, the IC95 [1] was 114 nM, the IC95 [2] was 102 nM and the IC95 [3] was 33 nM. It also gave an IC95 [4] of 22.6 nM.

Work on `N#Cc1cc(Cl)cc(Oc2cc(OCc3n[nH]c4nc(N)ccc34)ccc2Cl)c1` yielded an AUC [5] of 31.3 µM·h, an IC95 [1] of 34 nM and an IC50 [6] of 98.3 nM. For the same molecule, the IC50 [7] was 1.2 nM, the clearance [8] was 15.8 mL/min/kg and the IC50 [9] was > 1000 nM. For the same molecule, the Vd [10] was 2 L/kg, the IC50 [11] was 4.4 nM and the Activity (Canis familiaris [12]) was “Non-toxic”. It also gave an IC95 [2] of 19 nM, an AUC [13] of 0.3 µM·h and a bioavailability [14] of 47%. For the same molecule, the IC95 [3] was 11.4 nM, the Vd [15] was 1.7 L/kg and the IC50 [16] was 1.35 nM. The IC50 [17] was 10.1 nM, the IC50 [18] was 5.6 nM and the solubility [19] was 10 µg/mL (≈ 23.5 µM). For the same molecule, the IC50 [20] was 14.8 nM, the t1/2 (Canis familiaris [21]) was 3.9 h and the IC50 [22] was 9.6 nM. It also gave an IC50 [23] of 5 nM, a bioavailability [24] of 52% and an IC50 [25] of 147 nM. The IC50 [26] was 0.7 nM, the clearance [27] was 5.8 mL/min/kg and the IC50 [28] was 7.6 nM. For the same molecule, the t1/2 (Rattus norvegicus) was 3.5 h, the Activity (Canis familiaris [29]) was “Non-toxic” and the bioavailability [30] was 1%. The Vd [31] was 1.9 L/kg, the Activity (Canis familiaris [32]) was “Non-toxic” and the IC95 [4] was 8.4 nM. It also gave an IC50 [33] of 9.6 nM, a clearance [34] of 9 mL/min/kg and an IC50 [35] of 1.5 nM. It also gave an IC50 [36] of 84 nM, an IC50 [37] of 4.2 nM and an IC50 [38] of 1.8 nM. It also gave an AUC [39] of 22.7 µM·h.

For `N#Cc1cc(Cl)cc(Oc2cc(OCc3n[nH]c4ccncc34)ccc2Cl)c1`, the IC50 [40] was 1.2 nM, the IC95 [1] was 307 nM and the IC95 [2] was 278 nM. For the same molecule, the IC95 [3] was 922 nM, the IC50 [41] was 3.8 nM and the IC50 [42] was 6.2 nM. For the same molecule, the IC95 [4] was 169 nM.
